The source of these data is ChEMBL document CHEMBL1145210, “Novel cyano- and N-isopropylamidino-substituted derivatives of benzo[b]thiophene-2-carboxanilides and benzo[b]thieno[2,3-c]quinolones: synthesis, photochemical synthesis, crystal structure determination, and antitumor evaluation. 2” (J Med Chem, 2005).

The subject of assay [1] is HeLa. The assay can be described thus: Percentage of apoptosis induced by compound in HeLa cell line after at 5 uM concentration 72 h. Format: functional, Homo sapiens. An outline of the steps:
(§1)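 Annexin-V assay after 72 h exposure to 5 or 10 µM. Cells washed with PBS, pelleted, and stained with Annexin-V-fluorescein plus propidium iodide in Hepes buffer. Scored by fluorescence microscopy: Annexin-V-positive cells counted as apoptotic, Annexin-V/PI double-positive as necrotic. Apoptotic fraction given as percentage of total cells.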

The test system of assay [2] is SW-620. The assay can be described thus: Percentage of apoptosis induced by compound in SW 620 cell line at 10 uM concentration after 72 h. In kind it is functional, Homo sapiens. An outline of the steps:
as §1

Assay [3] relates to MIA PaCa-2. The assay can be described thus: Percentage of apoptosis induced by compound in MiaPaCa-2 cell line at 5 uM concentration after 72 h. Format: functional, Homo sapiens. An outline of the steps:
as §1

The nature of assay [4]: In vitro Inhibition on growth of human Hep 2 laryngeal carcinoma cell line. Format: functional. An outline of the steps:
(§2)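 Monolayer cultures in DMEM with 10% FBS, 2 mM L-glutamine, penicillin/streptomycin, 37 °C, 5% CO2. Cells plated on day 0 at densities set by doubling time (1 × 10⁴/mL HeLa, Hep-2, MiaPaCa-2, SW 620; 2 × 10⁴/mL MCF-7; 3 × 10⁴/mL WI 38). Compound added at five 10-fold dilutions (10^-8 to 10^-4 mol/L) for 72 h. MTT read at 570 nm, converted to percentage growth versus time-zero and untreated controls. Quadruplicate points, three experiments. IC50 by linear regression.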

Assay [5] has as its system MIA PaCa-2. The assay can be described thus: In vitro Inhibition on growth of human MiaPaCa-2 pancreatic carcinoma cell line. Format: functional, cell-based. An outline of the steps:
as §2

Assay [6] deals with SW-620. Nature of the assay: Percentage of apoptosis induced by compound in SW 620 cell line at 5 uM concentration after 72 h. In kind it is functional, Homo sapiens. An outline of the steps:
as §1

The test system of assay [7] is HeLa. Nature of the assay: Percentage of apoptosis induced by compound in HeLa cell line after at 10 uM concentration 72 h. Format: functional, Homo sapiens. An outline of the steps: as §1
In assay [8] the test system is MIA PaCa-2. The assay can be described thus: Percentage of apoptosis induced by compound in MiaPaCa-2 cell line at 10 uM concentration after 72 h. Format: functional, Homo sapiens. An outline of the steps: as §1
For a further assay, the system named is MCF7. The assay can be described thus: In vitro Inhibition on growth of human MCF 7 breast carcinoma cell line. In kind it is functional, cell-based. The gist of the method:
as §2

A short description of assay [9]: In vitro Inhibition on growth of human WI 38 diploid fibroblast cell line. In kind it is functional, cell-based. An outline of the steps:
as §2

For assay [10], the system named is SW-620. The assay can be described thus: In vitro Inhibition on growth of human SW 620 colon carcinoma cell line. In kind it is functional, cell-based. An outline of the steps:
as §2

The test system of assay [11] is HeLa. Nature of the assay: In vitro Inhibition on growth of human HeLa cervical carcinoma cell line. In kind it is functional, cell-based. An outline of the steps: as §2

As for `CC(C)/N=C(/N)c1ccc2nc(O)c3sc4ccccc4c3c2c1`, the Apoptosis in the assay with HeLa [1] is on record as 9%; with SW-620 [2], 13%; with MIA PaCa-2 [3], 4%; with SW-620 [6], 9%; in the assay on HeLa [7], 11%; in the assay on MIA PaCa-2 [8], 11%. Moreover, the IC50 (commonly the concentration needed to halve the response being measured) was 16.6 µM in assay [4]; 7.3 µM with MIA PaCa-2 [5]; 1.36 µM in the assay with MCF7; at least 100 µM in assay [9]; 32.2 µM in the assay on SW-620 [10]; 25.3 µM with HeLa [11].
In the case of `CC(C)/N=C(/N)c1ccc2c(c1)sc1c(O)nc3ccc(Br)cc3c12`, the Apoptosis with HeLa [1] is 10%; in the assay with SW-620 [2], 13%; with MIA PaCa-2 [3] it was 3%; in the assay on SW-620 [6], 9%; in the assay with HeLa [7], 15%; in the assay on MIA PaCa-2 [8], 11%. Moreover, the IC50 amounted to 9.79 µM in assay [4]; 7.99 µM with MIA PaCa-2 [5]; 6.28 µM with MCF7; 3.88 µM in [9]; 13.2 µM in the assay on SW-620 [10]; 8.92 µM in the assay on HeLa [11].
Take `COC(=O)c1ccc2nc(O)c3sc4cc(C(=N)NC(C)C)ccc4c3c2c1`: the Apoptosis in the assay with HeLa [1] turned out to be 13%; in the assay on SW-620 [2], 7%; in the assay with MIA PaCa-2 [3], 6%; with SW-620 [6], 6%; in the assay with HeLa [7], 15%; in the assay on MIA PaCa-2 [8], 14%. In addition, the IC50 in assay [4] turned out to be 97 µM; with MIA PaCa-2 [5], 6.93 µM; in the assay on MCF7 it was 5.56 µM; in assay [9] it was 5.33 µM; with SW-620 [10], 8.11 µM; with HeLa [11], 15.8 µM.
`CC(C)/N=C(/N)c1ccc2nc(O)c3sc4cc(C#N)ccc4c3c2c1`: the concentration for half-maximal inhibition (IC50) in assay [4] was at least 100 µM; in the assay on MIA PaCa-2 [5], 42.1 µM; in the assay on MCF7 it was over 100 µM; in [9] it was at least 100 µM; in the assay with SW-620 [10], over 100 µM; with HeLa [11], 6.14 µM.
On to `COC(=O)c1ccc(NC(=O)c2sc3cc(C#N)ccc3c2Cl)cc1`, for which the Apoptosis in the assay with HeLa [1] was 6%; in the assay with SW-620 [2] it was 71%; with MIA PaCa-2 [3] it was 3%; in the assay on SW-620 [6], 6%; in the assay on HeLa [7] it was 52%; with MIA PaCa-2 [8], 9%. The IC50 is 59.1 µM in [4]; over 100 µM in the assay with MIA PaCa-2 [5]; over 100 µM with MCF7; 2.71 µM in assay [9]; 4.62 µM in the assay with SW-620 [10]; 24.1 µM with HeLa [11].
Take `COc1ccc(NC(=O)c2sc3cc(C(=N)NC(C)C)ccc3c2Cl)cc1`: the IC50 is 9.7 µM in assay [4]; 22.5 µM in the assay on MIA PaCa-2 [5]; 17.4 µM in the assay on MCF7; 29.8 µM in [9]; 8.24 µM in the assay with SW-620 [10]; 5.83 µM in the assay with HeLa [11].
In the case of `CC(C)/N=C(/N)c1ccc(NC(=O)c2sc3cc(/C(N)=N\C(C)C)ccc3c2Cl)cc1`, the IC50 in assay [4] is 67.3 µM; in the assay with MIA PaCa-2 [5], 75.9 µM; in the assay on MCF7 it was 15.6 µM; in [9], 86.9 µM; in the assay on SW-620 [10], over 100 µM; in the assay with HeLa [11], 25.6 µM.
As to `CC(C)/N=C(/N)c1ccc2c(c1)sc1c(O)nc3ccccc3c12`, the IC50 in [4] amounted to 20.9 µM; in the assay with MIA PaCa-2 [5], 18 µM; in the assay on MCF7, 21.3 µM; in [9], 37.4 µM; with SW-620 [10], 3.76 µM; with HeLa [11], 49.2 µM.
For `CC(C)/N=C(/N)c1ccc2c(Cl)c(C(=O)Nc3ccccc3)sc2c1`, the IC50 amounted to 23.8 µM in assay [4]; 7.23 µM in the assay on MIA PaCa-2 [5]; 1.27 µM in the assay with MCF7; 4.7 µM in assay [9]; 4.57 µM in the assay on SW-620 [10]; 4.26 µM in the assay with HeLa [11].
Consider `COc1ccc2c(c1)sc1c(O)nc3ccc(C(=N)NC(C)C)cc3c12`, for which the half-inhibitory concentration (IC50) in [4] was determined as 34.7 µM; in the assay on MIA PaCa-2 [5], 6.73 µM; in the assay on MCF7, 38 µM; in assay [9], 40.6 µM; in the assay on SW-620 [10] it was 20.6 µM; in the assay with HeLa [11], 2.34 µM.
As for `N#Cc1ccc2c(Cl)c(C(=O)Nc3ccccc3)sc2c1`, the IC50 in assay [4] was 0.69 µM; in the assay with MIA PaCa-2 [5] it was over 100 µM; with MCF7 it was 84.9 µM; in assay [9] it was at least 100 µM; in the assay on SW-620 [10] it was at least 100 µM; in the assay on HeLa [11], 0.35 µM.
For the molecule `Cc1ccc2nc(O)c3sc4cc(/C(N)=N\C(C)C)ccc4c3c2c1`, the IC50 was 8.51 µM in [4]; 6.67 µM with MIA PaCa-2 [5]; 5.58 µM in the assay on MCF7; 19.1 µM in assay [9]; 22.7 µM in the assay on SW-620 [10]; 6.43 µM with HeLa [11].
For the molecule `Cc1ccc2c(c1)sc1c(O)nc3ccc(/C(N)=N\C(C)C)cc3c12`, the Apoptosis is reported as 6% with HeLa [1]; 16% in the assay with SW-620 [2]; 3% in the assay with MIA PaCa-2 [3]; 15% with SW-620 [6]; 8% with HeLa [7]; 17% with MIA PaCa-2 [8]. For the same molecule, the IC50 in assay [4] was determined as 8.59 µM; in the assay on MIA PaCa-2 [5], 5.98 µM; in the assay with MCF7 it was 5.4 µM; in assay [9] it was 18.7 µM; in the assay with SW-620 [10], 7.57 µM; in the assay on HeLa [11], 4.3 µM.
`Cc1ccc2c(Cl)c(C(=O)Nc3ccc(/C(N)=N\C(C)C)cc3)sc2c1`: the IC50 in [4] came to 3.94 µM; in the assay on MIA PaCa-2 [5], 4.44 µM; in the assay on MCF7 it was 3.49 µM; in assay [9] it was 3.3 µM; in the assay on SW-620 [10], 3.53 µM; in the assay on HeLa [11] it was 3 µM.
`COC(=O)c1ccc2c(c1)sc1c(O)nc3ccc(C(=N)NC(C)C)cc3c12`: the Apoptosis with HeLa [1] is 12%; with SW-620 [2], 9%; in the assay on MIA PaCa-2 [3], 4%; with SW-620 [6] it was 7%; in the assay with HeLa [7] it was 17%; in the assay on MIA PaCa-2 [8], 13%. Besides, the IC50 in assay [4] was 45.9 µM; in the assay with MIA PaCa-2 [5], 5.64 µM; in the assay with MCF7, 65.1 µM; in assay [9] it was over 100 µM; in the assay with SW-620 [10], 48.8 µM; in the assay with HeLa [11], 4.79 µM.
On to `COC(=O)c1ccc2c(Cl)c(C(=O)Nc3ccccc3)sc2c1`, for which the IC50 is over 100 µM in assay [4]; over 100 µM in the assay with MIA PaCa-2 [5]; over 100 µM with MCF7; 53.6 µM in [9]; 95.5 µM with SW-620 [10]; over 100 µM in the assay on HeLa [11].
On to `N#Cc1ccc(NC(=O)c2sc3ccccc3c2Cl)cc1`, for which the IC50 in assay [4] is 6.5 µM; with MIA PaCa-2 [5] it was over 100 µM; in the assay on MCF7 it was 100 µM; in assay [9], 8.12 µM; in the assay with SW-620 [10], over 100 µM; in the assay on HeLa [11] it was 0.86 µM.
For the molecule `COC(=O)c1ccc(NC(=O)c2sc3ccccc3c2Cl)cc1`, the IC50 is over 100 µM in [4]; over 100 µM with MIA PaCa-2 [5]; over 100 µM in the assay with MCF7; 44.3 µM in [9]; over 100 µM in the assay on SW-620 [10]; over 100 µM with HeLa [11].
